{"source": "ChEMBL document CHEMBL1152757", "about": "“Stereoselective synthesis and biological evaluation of syn-1-amino-3-[18F]fluorocyclobutyl-1-carboxylic acid as a potential positron emission tomography brain tumor imaging agent” (Bioorg Med Chem, 2009)", "key": {"Bone [1]": {"system": "Bone", "assay": "Biodistribution in bone of rat 9L cells implanted Fischer rat at 15 to 30 uCi, iv after 30 mins by gamma-counter", "format": "ADME, organism-based, Bone element", "conditions": "in vivo, 0.5 h", "method_in_brief": "(§1)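 Male Fischer 344 rats (125-175 g) implanted intracranially by stereotactic injection of 5 × 10^4 9L gliosarcoma cells. Used 10-12 days after implantation. Tracer given into the tail vein at 15-30 µCi in 0.1-0.3 mL sterile saline. Groups of 4 were sacrificed at 15, 30, 60 and 120 min. Tissues were weighed and gamma-counted against dose standards, and counts decay-corrected to %ID/g (mean ± SD). One-way ANOVA.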"}, "Bone [2]": {"system": "Bone", "assay": "Biodistribution in bone of rat 9L cells implanted Fischer rat at 15 to 30 uCi, iv after 60 mins by gamma-counter", "format": "ADME, organism-based, Bone element", "conditions": "in vivo, 1 h", "method_in_brief": "as §1"}, "Bone [3]": {"system": "Bone", "assay": "Biodistribution in bone of rat 9L cells implanted Fischer rat at 15 to 30 uCi, iv after 120 mins by gamma-counter", "format": "ADME, organism-based, Bone element", "conditions": "in vivo, 2 h", "method_in_brief": "as §1"}, "[4]": {"assay": "Biodistribution in testis of rat 9L cells implanted Fischer rat at 15 to 30 uCi, iv after 15 mins by gamma-counter", "format": "ADME, organism-based", "conditions": "in vivo, 0.25 h", "method_in_brief": "as §1"}, "[5]": {"assay": "Biodistribution in testis of rat 9L cells implanted Fischer rat at 15 to 30 uCi, iv after 30 mins by gamma-counter", "format": "ADME, organism-based", "conditions": "in vivo, 0.5 h", "method_in_brief": "as §1"}, "[6]": {"assay": "Biodistribution in testis of rat 9L cells implanted Fischer rat at 15 to 30 uCi, iv after 60 mins by gamma-counter", "format": "ADME, organism-based", "conditions": "in vivo, 1 h", "method_in_brief": "as §1"}, "[7]": {"assay": "Biodistribution in testis of rat 9L cells implanted Fischer rat at 15 to 30 uCi, iv after 120 mins by gamma-counter", "format": "ADME, organism-based", "conditions": "in vivo, 2 h", "method_in_brief": "as §1"}, "[8]": {"assay": "Ratio of drug level from tumor to brain of rat 9L cells implanted Fischer rat at 15 to 30 uCi, iv after 15 mins by gamma-counter", "format": "ADME, organism-based", "conditions": "in vivo, 0.25 h", "method_in_brief": "(§2)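 Male Fischer 344 rats (125-175 g) received intracranial implants of 9L cells (5 × 10^4 cells) and were used 10-12 days later. Tracer was given by tail vein at 15-30 µCi in 0.1-0.3 mL sterile saline. Groups of 4 were killed at each time point. Tissues were weighed and gamma counted against dose standards with decay correction, giving %ID/g (mean). The ratio is tumor %ID/g over normal brain %ID/g.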"}, "[9]": {"assay": "Ratio of drug level from tumor to brain of rat 9L cells implanted Fischer rat at 15 to 30 uCi, iv after 30 mins by gamma-counter", "format": "ADME, organism-based", "conditions": "in vivo, 0.5 h", "method_in_brief": "as §2"}, "[10]": {"assay": "Ratio of drug level from tumor to brain of rat 9L cells implanted Fischer rat at 15 to 30 uCi, iv after 60 mins by gamma-counter", "format": "ADME, organism-based", "conditions": "in vivo, 1 h", "method_in_brief": "as §2"}, "[11]": {"assay": "Ratio of drug level from tumor to brain of rat 9L cells implanted Fischer rat at 15 to 30 uCi, iv after 120 mins by gamma-counter", "format": "ADME, organism-based", "conditions": "in vivo, 2 h", "method_in_brief": "as §2"}, "9L": {"system": "9L", "assay": "Drug uptake in rat 9L cells assessed as intracellular accumulation after 30 mins measured per 5 x 10^5 cells by gamma-counter", "format": "ADME, cell-based", "conditions": "0.5 h", "method_in_brief": "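9L cells were grown in DMEM with 10% FCS and penicillin/streptomycin, then trypsinized and washed twice in HBSS. About 5 × 10^5 cells received 5 µCi tracer in amino acid-free HBSS for 30 min at 37 °C, without or with 10 mM BCH (L-type inhibitor). Cells were centrifuged and rinsed twice with ice-cold HBSS, then gamma-counted with decay correction. Uptake expressed as % of standard per 5 × 10^5 cells. Triplicates, 1-way ANOVA.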"}, "Blood [12]": {"system": "Blood", "assay": "Biodistribution in blood of rat 9L cells implanted Fischer rat at 15 to 30 uCi, iv after 15 mins by gamma-counter", "format": "ADME, organism-based", "conditions": "in vivo, 0.25 h", "method_in_brief": "as §1"}, "Blood [13]": {"system": "Blood", "assay": "Biodistribution in blood of rat 9L cells implanted Fischer rat at 15 to 30 uCi, iv after 30 mins by gamma-counter", "format": "ADME, organism-based", "conditions": "in vivo, 0.5 h", "method_in_brief": "as §1"}, "Blood [14]": {"system": "Blood", "assay": "Biodistribution in blood of rat 9L cells implanted Fischer rat at 15 to 30 uCi, iv after 60 mins by gamma-counter", "format": "ADME, organism-based", "conditions": "in vivo, 1 h", "method_in_brief": "as §1"}, "Blood [15]": {"system": "Blood", "assay": "Biodistribution in blood of rat 9L cells implanted Fischer rat at 15 to 30 uCi, iv after 120 mins by gamma-counter", "format": "ADME, organism-based", "conditions": "in vivo, 2 h", "method_in_brief": "as §1"}, "Heart [16]": {"system": "Heart", "assay": "Biodistribution in heart of rat 9L cells implanted Fischer rat at 15 to 30 uCi, iv after 15 mins by gamma-counter", "format": "ADME, organism-based", "conditions": "in vivo, 0.25 h", "method_in_brief": "as §1"}, "Heart [17]": {"system": "Heart", "assay": "Biodistribution in heart of rat 9L cells implanted Fischer rat at 15 to 30 uCi, iv after 30 mins by gamma-counter", "format": "ADME, organism-based", "conditions": "in vivo, 0.5 h", "method_in_brief": "as §1"}, "Heart [18]": {"system": "Heart", "assay": "Biodistribution in heart of rat 9L cells implanted Fischer rat at 15 to 30 uCi, iv after 60 mins by gamma-counter", "format": "ADME, organism-based", "conditions": "in vivo, 1 h", "method_in_brief": "as §1"}, "Heart [19]": {"system": "Heart", "assay": "Biodistribution in heart of rat 9L cells implanted Fischer rat at 15 to 30 uCi, iv after 120 mins by gamma-counter", "format": "ADME, organism-based", "conditions": "in vivo, 2 h", "method_in_brief": "as §1"}, "Lung [20]": {"system": "Lung", "assay": "Biodistribution in lung of rat 9L cells implanted Fischer rat at 15 to 30 uCi, iv after 15 mins by gamma-counter", "format": "ADME, organism-based", "conditions": "in vivo, 0.25 h", "method_in_brief": "as §1"}, "Lung [21]": {"system": "Lung", "assay": "Biodistribution in lung of rat 9L cells implanted Fischer rat at 15 to 30 uCi, iv after 30 mins by gamma-counter", "format": "ADME, organism-based", "conditions": "in vivo, 0.5 h", "method_in_brief": "as §1"}, "Lung [22]": {"system": "Lung", "assay": "Biodistribution in lung of rat 9L cells implanted Fischer rat at 15 to 30 uCi, iv after 60 mins by gamma-counter", "format": "ADME, organism-based", "conditions": "in vivo, 1 h", "method_in_brief": "as §1"}, "Lung [23]": {"system": "Lung", "assay": "Biodistribution in lung of rat 9L cells implanted Fischer rat at 15 to 30 uCi, iv after 120 mins by gamma-counter", "format": "ADME, organism-based", "conditions": "in vivo, 2 h", "method_in_brief": "as §1"}, "Liver [24]": {"system": "Liver", "assay": "Biodistribution in liver of rat 9L cells implanted Fischer rat at 15 to 30 uCi, iv after 15 mins by gamma-counter", "format": "ADME, organism-based", "conditions": "in vivo, 0.25 h", "method_in_brief": "as §1"}, "Liver [25]": {"system": "Liver", "assay": "Biodistribution in liver of rat 9L cells implanted Fischer rat at 15 to 30 uCi, iv after 30 mins by gamma-counter", "format": "ADME, organism-based", "conditions": "in vivo, 0.5 h", "method_in_brief": "as §1"}}}
{"smiles": "N[C@]1(C(=O)O)C[C@H]([18F])C1", "values": [{"measurement": "Drug uptake", "setting": "Bone [1]", "value": 0.26, "unit": "% ID/g"}, {"measurement": "Drug uptake", "setting": "Bone [2]", "value": 0.28, "unit": "% ID/g"}, {"measurement": "Drug uptake", "setting": "Bone [3]", "value": 0.2, "unit": "% ID/g"}, {"measurement": "Drug uptake", "setting": "[4]", "value": 0.17, "unit": "% ID/g"}, {"measurement": "Drug uptake", "setting": "[5]", "value": 0.27, "unit": "% ID/g"}, {"measurement": "Drug uptake", "setting": "[6]", "value": 0.27, "unit": "% ID/g"}, {"measurement": "Drug uptake", "setting": "[7]", "value": 0.21, "unit": "% ID/g"}, {"measurement": "Ratio", "setting": "[8]", "value": 7.2}, {"measurement": "Ratio", "setting": "[9]", "value": 11.5}, {"measurement": "Ratio", "setting": "[10]", "value": 7.6}, {"measurement": "Ratio", "setting": "[11]", "value": 7.7}, {"measurement": "Drug uptake", "setting": "9L", "value": 15.8, "unit": "%ID"}, {"measurement": "Drug uptake", "setting": "Blood [12]", "value": 0.36, "unit": "% ID/g"}, {"measurement": "Drug uptake", "setting": "Blood [13]", "value": 0.37, "unit": "% ID/g"}, {"measurement": "Drug uptake", "setting": "Blood [14]", "value": 0.32, "unit": "% ID/g"}, {"measurement": "Drug uptake", "setting": "Blood [15]", "value": 0.26, "unit": "% ID/g"}, {"measurement": "Drug uptake", "setting": "Heart [16]", "value": 0.43, "unit": "% ID/g"}, {"measurement": "Drug uptake", "setting": "Heart [17]", "value": 0.47, "unit": "% ID/g"}, {"measurement": "Drug uptake", "setting": "Heart [18]", "value": 0.38, "unit": "% ID/g"}, {"measurement": "Drug uptake", "setting": "Heart [19]", "value": 0.3, "unit": "% ID/g"}, {"measurement": "Drug uptake", "setting": "Lung [20]", "value": 0.4, "unit": "% ID/g"}, {"measurement": "Drug uptake", "setting": "Lung [21]", "value": 0.57, "unit": "% ID/g"}, {"measurement": "Drug uptake", "setting": "Lung [22]", "value": 0.42, "unit": "% ID/g"}, {"measurement": "Drug uptake", "setting": "Lung [23]", "value": 0.48, "unit": "% ID/g"}, {"measurement": "Drug uptake", "setting": "Liver [24]", "value": 0.73, "unit": "% ID/g"}, {"measurement": "Drug uptake", "setting": "Liver [25]", "value": 0.6, "unit": "% ID/g"}]}
